Bioassay records: PubChem BioAssay, Johns Hopkins Ion Channel Center
Kir21 block = Kir2.1 (mouse) channel inhibition. B-score at 10 µM. HEK293-Kir2.1, FluxOR thallium flux fluorescence; active compounds read low. 310,000 tested, 0.85% active. AID 1672;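 active means fluorescence ratio B-score at or below minus 3 SD of library scores, with starting-brightness B-score within 2 SD, cut at about -4.2 in these data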;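 further: channel flux triggered by added potassium and thallium sulfate stimulus; B-score of peak minus minimum fluorescence over baseline after thallium stimulus; more negative B-score means stronger Kir2.1 block with less thallium influx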
hERG protect = shields human hERG channel from block by proarrhythmic agents; Q12809; CHO-hERG, FluxOR thallium flux, dofetilide IC70 present; activation (rescue from dofetilide block), less the hit threshold, % at 10 µM; 310,000 tested, 0.51% active; AID 1511;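 active means activation above the mean of controls blocked by dofetilide plus 5 SD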;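 further: thallium influx through hERG after potassium depolarization seen as dye fluorescence rise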
KCNK9 inh = inhibitors of human KCNK9 two-pore domain potassium channel; Q9NPC2; HEK293 KCNK9, FluxOR thallium flux fluorescence; active compounds read low; B-score at 10 µM; 310,000 tested, 1.2% active;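 active means ratio B-score over 3 SD below the library mean, with starting fluorescence within 5 SD of its mean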;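 further: negative B-score means less thallium flux so channel inhibition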
KCNQ1 act = potentiators or activators of human KCNQ1 potassium channel; B-score at 10 µM; P51787; 310,000 tested, 0.35% active; CHO-K1 KCNQ1, thallium flux FluxOR fluorescence; active compounds read high;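 active means fluorescence ratio B-score, a plate-corrected score, at least three library SD, with initial intensity B-score within 5 SD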
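System: CHO-K1 cells stably expressing KCNQ1 / Medium: assay buffer for compound exposure, DMSO matched across wells / Reagent: thallium- and potassium-containing depolarizing buffer / Compound: one concentration, matched DMSO / Incubation: 20 min compound pretreatment at room temperature / Measured by: kinetic FluxOR fluorescence, 10 s baseline plus 110 s post-stimulus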
KCNQ1 inh = inhibitors of human KCNQ1 potassium channel; 310,000 tested, 1.3% active; AID 2642; B-score at 10 µM; CHO-K1 KCNQ1, FluxOR thallium flux fluorescence; active compounds read high;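 active means compounds whose thallium flux B-score, printed positive for inhibition, exceeds three library SD while starting fluorescence stays within three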;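 further: channel opened by potassium depolarization with thallium stimulus after 20 min compound exposure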
KCNK3 inh = human KCNK3 channel inhibition, primary screen | B-score at 10 µM | CHO-KCNK3 thallium flux, FluxOR fluorescence; active compounds read low | AID 602410 | 340,000 tested, 0.84% active;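 active means B-score under library mean minus 4 SD, starting fluorescence ratio at most library mean plus 5 SD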;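 further: more negative B-score means stronger inhibition of thallium flux through KCNK3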
Target sequence (O14649 whole entry, looked up): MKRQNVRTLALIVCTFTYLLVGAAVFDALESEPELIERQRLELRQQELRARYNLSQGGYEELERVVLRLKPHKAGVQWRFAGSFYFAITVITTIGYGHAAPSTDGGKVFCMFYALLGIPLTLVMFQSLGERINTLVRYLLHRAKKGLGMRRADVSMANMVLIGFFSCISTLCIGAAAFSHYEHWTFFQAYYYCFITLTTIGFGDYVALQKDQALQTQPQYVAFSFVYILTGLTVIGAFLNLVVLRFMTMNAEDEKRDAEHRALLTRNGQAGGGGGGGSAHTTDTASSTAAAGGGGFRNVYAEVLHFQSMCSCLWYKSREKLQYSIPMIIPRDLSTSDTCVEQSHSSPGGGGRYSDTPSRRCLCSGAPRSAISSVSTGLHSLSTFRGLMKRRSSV
An asterisk follows results filed as active; i = inactive; x = no result shown. The list is not random: actives were taken first. Their share in the collection is about 3.8%.

SMILES	Kir21 block	hERG protect	KCNK9 inh	KCNQ1 act	KCNQ1 inh	KCNK3 inh
CCn1c(CNc2ccc(F)cc2)nnc1SCC(=O)OC1CCCCC1	-4.49*	-3.4	i	i	i	i
CC(C)Cn1c(N)c(/C=N/NC(=O)c2ccc(Cl)cc2)c(=O)n(C)c1=O	0.47	-10.2	i	i	i	i
O=C(Nc1ccc(Cl)cc1)Nn1cnnc1	-1.7	5.7*	i	i	i	i
COc1c2ccccc2c(OC)c2ccccc12	-0.88	-14.2	i	i	i	i
CC1CCc2sc(C(=O)NC3CCCCC3)cc2C1 (configuration not stated)	x	x	x	x	x	i
Cc1ccc(S(=O)(=O)N2CCC(=O)N(CCOCc3cccc(Cl)c3)CC2)cc1	-5.53*	-8.5	i	i	i	i
CCOC(=O)c1cc2c(=Cc3ccc(N(C)C)cc3)c3ccccc3n2[n+]1C	x	x	x	x	x	-10.7*
CCN(CC)CCNC(=O)COc1ccc(OC)cc1	0.04	-7.0	i	i	i	i
O=C(O)c1cc([N+](=O)[O-])ccc1NCCCc1ccccc1	-0.25	-10.4	i	i	6*	i
O=C(OCC(=O)c1ccccc1Cl)c1cnccn1	2.31	-5.8	i	i	i	i
Cn1c2ccccc2c2cc(/C=N/NC(=O)c3cc(O)ccc3O)ccc21	-0.14	-35.7	i	i	i	i
CCN(Cc1ccc(N(C)C)cc1)C(C)C(=O)Nc1ccc(S(=O)(=O)N2CCCC2)cc1 (configuration not stated)	x	x	x	x	x	i
COc1ccc(OC)c(S(=O)(=O)Nc2ccc3c(c2)N(C(C)=O)CCC3)c1	-0.12	-10.5	i	13*	i	i
COc1ccc2[nH]c3c(N4CCN(Cc5ccc6c(c5)OCO6)CC4)ncnc3c2c1	-1.12	-23.8	i	i	i	i
CCN(CC)S(=O)(=O)c1ccc(NC(=O)c2ccc(OCC3CCCO3)cc2)cc1 (configuration not stated)	x	x	x	x	x	i
CC1CCN(C(=O)C(C)OC(=O)CSc2ccc([N+](=O)[O-])cc2)CC1 (configuration not stated)	x	x	x	x	x	i
O=C(NC(=S)NCCc1ccccc1)c1cccc(Cl)c1	0.01	12.4*	i	9*	i	i
Cc1cccc(OCC(=O)NCCCNC(=O)c2cnccn2)c1	-0.99	-4.1	i	i	i	i
COc1ccccc1Nc1c2ccccc2nc2ccccc12	-4.97*	-11.8	i	i	i	i
CC1=CC2=NC(=O)CC(C)(C(=O)N(CC(=O)NC3CCCC3)c3cc(C)cc(C)c3)N2C=C1 (configuration not stated)	-1.41	-19.9	i	i	i	i
Cc1ccc(NC(=S)NC(=O)c2sc3ccccc3c2Cl)c(C(=O)O)c1	2.25	8.6*	i	9*	i	x
COc1ccc(NC(=O)COC(=O)Cn2cnc3ccccc32)cc1	x	x	x	x	x	i
Cc1ccc(C)c2c1cc(C)c1nnc(SCC(=O)c3cccs3)n12	-7.54*	-7.9	i	i	i	i
CCN(CC)CCNC(=O)/C(=C/c1cn(C)c2ccccc12)NC(=O)c1ccc(OC)c(OC)c1	-0.56	-9.0	i	i	i	i
CN(C)CCSc1nc(-c2ccccc2)nc2c1CCC2	-1.45	-5.4	i	i	i	i
SMILES	Kir21 block	hERG protect	KCNK9 inh	KCNQ1 act	KCNQ1 inh	KCNK3 inh
O=C(c1cccs1)N1N=C(c2ccccc2)CC1c1ccccc1 (configuration not stated)	0.41	-4.5	-7.2*	i	i	i
Cc1onc(-c2ccccc2)c1CNS(=O)(=O)c1ccc(F)cc1F	-3.99	-10.9	i	i	i	i
Cc1ccc(S(=O)(=O)NCCSCc2ccccc2)cc1	-5.7*	-9.8	i	i	i	i
Brc1ccc(OCCOCCOc2cccc3cccnc23)cc1	-2.19	-10.5	i	i	i	i
COc1cc(/C=C2/C(=O)NN(c3cccc(F)c3)C2=O)ccc1OC(=O)c1ccco1	-9.79*	-10.2	i	i	i	i
CN(C)C(=O)c1ccc(OCC(F)(F)F)nc1	-1.18	-8.7	i	i	i	i
O=C(NNC(=S)NC(=O)c1sc2ccccc2c1Cl)c1ccc(Cl)cc1	0.21	43.8*	i	62*	i	i
Cc1cc(C)c2c(n1)SCC(=O)N2CC(=O)Nc1ccc(Br)c(C)c1	-2.33	-4.6	i	i	i	i
CN(C(=O)c1cnccn1)c1nnc(-c2cnccn2)s1	-0.42	10.1*	i	i	i	i
O=C(N/N=C/C(Br)=C/c1ccccc1)c1ccccc1[N+](=O)[O-]	-0.02	-7.2	-6.9*	i	i	i
COc1ccccc1-n1cnnc1SCc1csc(-c2ccccc2)n1	x	x	x	x	x	i
CC1CCCCN1CCCNC(=O)CCCN1C(=O)c2cccnc2Sc2ccccc21 (configuration not stated)	0.17	-6.0	i	i	i	i
COCCCNCCOc1ccc(C(C)(C)c2ccccc2)cc1	-13.1*	-10.2	i	i	i	i
COc1ccc(C(=O)COC(=O)c2ccccc2NS(=O)(=O)c2ccc(O)c([N+](=O)[O-])c2)cc1	-0.96	-17.5	i	i	9*	i
CCC(C)(C)NC(=O)C1CC(=O)N(CCc2ccc(F)cc2)C1 (configuration not stated)	-0.21	-8.0	i	i	i	i
c1ccc2c3c([nH]c2c1)C(C1CCCCC1)N(Cc1ncc[nH]1)CC3 (configuration not stated)	-4.62*	-9.7	i	i	i	i
O=c1c2ccccc2c(-c2ccccc2)nn1-c1cc(Cl)ccc1[N+](=O)[O-]	x	x	x	x	x	i
CCC(=O)N1CCN(c2ccc(NC(=O)c3ccc(-c4ccccc4)cc3)cc2)CC1	0.79	0.7	i	i	i	x
CC(=O)C[C@H]1c2cc(C(F)(F)F)ccc2S(=O)(=O)N1Cc1ccccc1	0.46	-12.5	i	9*	i	i
